Measured values as given in PMC5388420 (Nucleic Acids Research, 2016).
Read-outs that look alike come from different tables or passages of the source.

Experiments:
[1] = tested on: IFN-β/FireflyLuc reporter in HEK 293T cells; assay: IFN-β induction dual luciferase assay; format: cell-based; conditions: for Maximum IFN-β Production, 5΄OH10L: HEK 293T cells challenged with 5΄OH10L; for Maximum IFN-β Production, 5΄ppp10L: HEK 293T cells challenged with 5΄ppp10L; for Maximum IFN-β Production, PIC: HEK 293T cells challenged with poly(I:C); for Maximum IFN-β Production, Mock: HEK 293T cells, mock challenge (no exogenous RNA)
[2] = MANT-ATP binding by stopped flow fluorescence spectroscopy; conditions: for Kd: read-out: MANT-ATP binding Kd (calc., koff/kon)
5΄ppp10L hairpin RNA [3] = conditions: presence of either ATPγS or ADP; ref [22]; cited from earlier work
[4] = molecular target: FAM-labeled 10 base pair RNA hairpin (OH10L); assay: Equilibrium fluorescent RNA binding assay; conditions: read-out: Equilibrium RNA binding Kd, OH10L
How it was run: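 Recombinant hRIG-I was expressed from pET-SUMO in E. coli Rosetta II (DE3) and purified by nickel, heparin and Superdex 200 chromatography. 6-FAM was attached via the amino-modified UUCG tetraloop, with 2 nM hairpin final. Buffer: 25 mM MOPS pH 7.4, 150 mM NaCl, 5 mM DTT, 0.01% Triton X-100. Protein was titrated over 12 points (1.5–1500 nM) and equilibrated 2 h at RT. Polarization was read at ex 485/em 528 (G = 0.87), 2 wells × 3 reads, and fit one-site total binding. Three experiments gave mean and SD.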

5΄ppp10L RNA hairpin = assay: NADH coupled ATPase activity assay; format: biochemical; conditions: for K M,RNA / k cat: steady state ATPase activity; for K M,RNA: 5΄ppp10L
How it was run: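 Coupled NADH assay: 10 nM RIG-I in 25 mM MOPS pH 7.4, 150 mM NaCl, 5 mM DTT with 1 mM NADH, 100 U/ml lactate dehydrogenase, 500 U/ml pyruvate kinase and 2.5 mM PEP. The hairpin was added as a 12-point series (~0.5–500 nM, diluted in MES pH 6.0/EDTA) and incubated ≥2 h at RT. Reactions were started with 5 mM ATP/5 mM MgCl2, and NADH absorbance loss was followed for 10 min. Mean velocities were plotted against RNA concentration.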

5΄ppp10L hairpin RNA [5] = assay: RNA dissociation rate constant measurements; format: binding
How it was run: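 RIG-I was pre-incubated equimolar with Cy3-labeled hairpin for 2–6 h at RT, then rapidly mixed with 100-fold excess unlabeled hairpin trap (2000 points). Nucleotide (3 mM ATPγS or ADP) plus MgCl2 was included with the trap. Excitation was 515 nm with emission ≥570 nm. 4–6 averaged traces were fit double-exponential for amplitudes and k1/k2.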

[6] = from 5΄ppp10L, nucleotide: ADP (3 mM)
[7] = from 5΄ppp10L, nucleotide: ATPγS (3 mM)
[8] = from 5΄ppp10L, nucleotide: None

Row | Kd ([2]; protein bound to OH10L) [µM] | Kd [4] [µM] | Kd ([2]; protein bound to 5΄ppp10L) [µM] | Molecule | Maximum IFN-β Production, 5΄OH10L [1] [Firefly Luc/Renilla Luc] | Maximum IFN-β Production, 5΄ppp10L [1] [Firefly Luc/Renilla Luc] | Maximum IFN-β Production, PIC [1] [Firefly Luc/Renilla Luc] | Maximum IFN-β Production, Mock [1] [Firefly Luc/Renilla Luc] | K M,RNA (5΄ppp10L RNA hairpin) | k cat (5΄ppp10L RNA hairpin; stimulated by 5΄ppp10L) | Amplitude of k 1 (5΄ppp10L hairpin RNA [5]; [7]) [%] | Amplitude of k 2 (5΄ppp10L hairpin RNA [5]; [7]) [%] | k 1 (RNA dissociation rate constant) (5΄ppp10L hairpin RNA [5]; [7]) | k 2 (RNA dissociation rate constant) (5΄ppp10L hairpin RNA [5]; [7]) | Amplitude of k 1 (5΄ppp10L hairpin RNA [5]; [8]) [%] | Amplitude of k 2 (5΄ppp10L hairpin RNA [5]; [8]) [%] | k 1 (RNA dissociation rate constant) (5΄ppp10L hairpin RNA [5]; [8]) | k 2 (RNA dissociation rate constant) (5΄ppp10L hairpin RNA [5]; [8]) | also measured
1 | 136 ± 6 | 0.017 ± 0.001 | – | WT RIG-I: Wild-type human RIG-I (hRIG-I), innate immune receptor and RNA-stimulated ATPase, recombinant or expressed from pUNO-hRIG-I (protein, UniProt O95786 1-925, looked up) Antiviral innate immune …: MTTEQRRSLQAFQDYIRKTLDPTYILSYMAPWFREEEVQYIQAEKNNKGPMEAATLFLKFLLELQEEGWFRGFLDALDHAGYSGLYEAIESWDFKKIEKLEEYRLLLKRLQPEFKTRIIPTDIISDLSECLINQECEEILQICSTKGMMAGAEKLVECLLRSDKENWPKTLKLALEKERNKFSELWIVEKGIKDVETEDLEDKMETSDIQIFYQEDPECQNLSENSCPPSEVSDTNLYSPFKPRNYQLELALPAMKGKNTIICAPTGCGKTFVSLLICEHHLKKFPQGQKGKVVFFANQIPVYEQQKSVFSKYFERHGYRVTGISGATAENVPVEQIVENNDIIILTPQILVNNLKKGTIPSLSIFTLMIFDECHNTSKQHPYNMIMFNYLDQKLGGSSGPLPQVIGLTASVGVGDAKNTDEALDYICKLCASLDASVIATVKHNLEELEQVVYKPQKFFRKVESRISDKFKYIIAQLMRDTESLAKRICKDLENLSQIQNREFGTQKYEQWIVTVQKACMVFQMPDKDEESRICKALFLYTSHLRKYNDALIISEHARMKDALDYLKDFFSNVRAAGFDEIEQDLTQRFEEKLQELESVSRDPSNENPKLEDLCFILQEEYHLNPETITILFVKTRALVDALKNWIEGNPKLSFLKPGILTGRGKTNQNTGMTLPAQKCILDAFKASGDHNILIATSVADEGIDIAQCNLVILYEYVGNVIKMIQTRGRGRARGSKCFLLTSNAGVIEKEQINMYKEKMMNDSILRLQTWDEAVFREKILHIQTHEKFIRDSQEKPKPVPDKENKKLLCRKCKALACYTADVRVIEECHYTVLGDAFKECFVSRPHPKPKQFSSFEKRAKIFCARQNCSHDWGIHVKYKTFEIPVIKIESFVVEDIATGVQTLYSKWKDFHFEKIPFDPAEMSK | 3.8 ± 0.3 | 20.1 ± 1.7 | 59.2 ± 15 | 0.99 ± 0.4 | 10.0 ± 1.0 nM | 18.2 ± 0.3 ATP/RIG-I•s | – | – | – | – | – | – | – | – | increase in the rate of dissociation from 5΄ppp10L (5΄ppp10L hairpin RNA [3]): 5 fold; kcat (RNA-stimulated ATPase activity) (5΄ppp10L RNA hairpin; stimulated by 5΄ppp10L): 18.2 s⁻¹
2 | 75 ± 5 | 0.023 ± 0.0018 | 82 ± 6 | S411A: RIG-I variant with mutation S411A within conserved helicase Motif III; constitutively signaling (protein, UniProt O95786 1-925, looked up, variant S411A) Antiviral innate immune …: MTTEQRRSLQAFQDYIRKTLDPTYILSYMAPWFREEEVQYIQAEKNNKGPMEAATLFLKFLLELQEEGWFRGFLDALDHAGYSGLYEAIESWDFKKIEKLEEYRLLLKRLQPEFKTRIIPTDIISDLSECLINQECEEILQICSTKGMMAGAEKLVECLLRSDKENWPKTLKLALEKERNKFSELWIVEKGIKDVETEDLEDKMETSDIQIFYQEDPECQNLSENSCPPSEVSDTNLYSPFKPRNYQLELALPAMKGKNTIICAPTGCGKTFVSLLICEHHLKKFPQGQKGKVVFFANQIPVYEQQKSVFSKYFERHGYRVTGISGATAENVPVEQIVENNDIIILTPQILVNNLKKGTIPSLSIFTLMIFDECHNTSKQHPYNMIMFNYLDQKLGGSSGPLPQVIGLTAAVGVGDAKNTDEALDYICKLCASLDASVIATVKHNLEELEQVVYKPQKFFRKVESRISDKFKYIIAQLMRDTESLAKRICKDLENLSQIQNREFGTQKYEQWIVTVQKACMVFQMPDKDEESRICKALFLYTSHLRKYNDALIISEHARMKDALDYLKDFFSNVRAAGFDEIEQDLTQRFEEKLQELESVSRDPSNENPKLEDLCFILQEEYHLNPETITILFVKTRALVDALKNWIEGNPKLSFLKPGILTGRGKTNQNTGMTLPAQKCILDAFKASGDHNILIATSVADEGIDIAQCNLVILYEYVGNVIKMIQTRGRGRARGSKCFLLTSNAGVIEKEQINMYKEKMMNDSILRLQTWDEAVFREKILHIQTHEKFIRDSQEKPKPVPDKENKKLLCRKCKALACYTADVRVIEECHYTVLGDAFKECFVSRPHPKPKQFSSFEKRAKIFCARQNCSHDWGIHVKYKTFEIPVIKIESFVVEDIATGVQTLYSKWKDFHFEKIPFDPAEMSK | 19.5 ± 3.8 | 56.6 ± 10.8 | 209.8 ± 17 | 3.5 ± 0.5 | 5.0 ± 1 nM | 5.1 ± 0.4 ATP/RIG-I•s | 42 | 58 | 68 ± 0.9 × 10^−3 s^−1 | 2 ± 0.04 × 10^−3 s^−1 | 52 | 48 | 45 ± 0.2 × 10^−3 s^−1 | 4 ± 0.1 × 10^−3 s^−1 | Amplitude of k 1 (5΄ppp10L hairpin RNA [5]; [6]): 62%; Amplitude of k 2 (5΄ppp10L hairpin RNA [5]; [6]): 38%; k 1 (RNA dissociation rate constant) (5΄ppp10L hairpin RNA [5]; [6]): 70 ± 0.9 × 10^−3 s^−1; k 2 (RNA dissociation rate constant) (5΄ppp10L hairpin RNA [5]; [6]): 6 ± 0.1 × 10^−3 s^−1; effect of nucleotide on the rate of dissociation from 5΄ppp10L (5΄ppp10L hairpin RNA [5]; saturating nucleotide (ATPγS, ADP)): did not significantly change; greater affinity for MANT-ATP relative to WT ([2]; protein bound to OH10L): 2 fold
3 | – | 0.041 ± 0.0018 | 110 ± 8 | S411L: RIG-I Motif III variant, serine 411 mutated to leucine, annotated in tumor samples (protein, UniProt O95786 1-925, looked up, variant S411L) Antiviral innate immune …: MTTEQRRSLQAFQDYIRKTLDPTYILSYMAPWFREEEVQYIQAEKNNKGPMEAATLFLKFLLELQEEGWFRGFLDALDHAGYSGLYEAIESWDFKKIEKLEEYRLLLKRLQPEFKTRIIPTDIISDLSECLINQECEEILQICSTKGMMAGAEKLVECLLRSDKENWPKTLKLALEKERNKFSELWIVEKGIKDVETEDLEDKMETSDIQIFYQEDPECQNLSENSCPPSEVSDTNLYSPFKPRNYQLELALPAMKGKNTIICAPTGCGKTFVSLLICEHHLKKFPQGQKGKVVFFANQIPVYEQQKSVFSKYFERHGYRVTGISGATAENVPVEQIVENNDIIILTPQILVNNLKKGTIPSLSIFTLMIFDECHNTSKQHPYNMIMFNYLDQKLGGSSGPLPQVIGLTALVGVGDAKNTDEALDYICKLCASLDASVIATVKHNLEELEQVVYKPQKFFRKVESRISDKFKYIIAQLMRDTESLAKRICKDLENLSQIQNREFGTQKYEQWIVTVQKACMVFQMPDKDEESRICKALFLYTSHLRKYNDALIISEHARMKDALDYLKDFFSNVRAAGFDEIEQDLTQRFEEKLQELESVSRDPSNENPKLEDLCFILQEEYHLNPETITILFVKTRALVDALKNWIEGNPKLSFLKPGILTGRGKTNQNTGMTLPAQKCILDAFKASGDHNILIATSVADEGIDIAQCNLVILYEYVGNVIKMIQTRGRGRARGSKCFLLTSNAGVIEKEQINMYKEKMMNDSILRLQTWDEAVFREKILHIQTHEKFIRDSQEKPKPVPDKENKKLLCRKCKALACYTADVRVIEECHYTVLGDAFKECFVSRPHPKPKQFSSFEKRAKIFCARQNCSHDWGIHVKYKTFEIPVIKIESFVVEDIATGVQTLYSKWKDFHFEKIPFDPAEMSK | – | 7.8 ± 1.5 | 1.8 ± 0.4 | 0.2 ± 0.01 | Inactive | Inactive | 81 | 19 | 210 ± 1 × 10^−3 s^−1 | 10 ± 0.1 × 10^−3 s^−1 | 52 | 48 | 27 ± 0.2 × 10^−3 s^−1 | 2 ± 0.04 × 10^−3 s^−1 | loss in IFN-β activation relative to WT ([1]; HEK 293T cells challenged by 5΄ppp10L): 3 fold; loss in IFN-β activation relative to WT ([1]; HEK 293T cells challenged by poly I:C): 31 fold; stimulation of koff^RNA by ATPγS (5΄ppp10L hairpin RNA [5]; from 5΄ppp10L): 7.8 fold
